Laboratory results reported in the RNAGym collection of RNA variant scans (doi:10.1126/science.aae0568).
Fewer inactive variants are shown than the library holds.

B1: tRNA (parent)
chain: GUUCCGUUGGCGUAAUGGUAACGCGUCUCCCUCCUAAGGAGAAGACUGCGGGUUCGAGUCCCGUACGGAACG

Variants of: B1
Test: yeast fitness relative to wild type (ratio to wild type); higher = fitter; tRNA-Arg(CCU), competitive growth, 37 C, YPD
Method in brief: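 For this measurement, the tRNA-Arg(CCU) gene was varied by chemical synthesis at a 3% per-site mutation rate across 69 sites, and each variant was placed at the native genomic locus in Saccharomyces cerevisiae. The pooled strains went through a 24-hour competition in YPD at 37°C in six parallel replicates, with amplicons from start and end populations read by 100-nucleotide paired-end sequencing. Darwinian fitness relative to wild type followed from the change in each genotype's frequency. Genotypes needed ≥ 100 starting reads, and estimates < 0.5 were set to 0.5.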

| Variant | yeast fitness |
| --- | --- |
| U2G C4U C34G | ≤ 0.5 |
| U2G U3C A21C | ≤ 0.5 |
| U2G G6A C31G C33U U59G C66U G68A | ≤ 0.5 |
| U2G G25A U53A G63A | 0.563 |
| U2G C4U A36G A45U | 0.537 |
| U2G C29G G44C C49G A57U | ≤ 0.5 |
| U2G G12C C49U C66U | ≤ 0.5 |
| U3A A14G G23C | 0.716 |
| U2G A40G G41C C60G | 0.688 |
| U3A A42U A43G G48C U53A A69C | ≤ 0.5 |
| U2G G9C A20G A42C C46G C49U C66U A69C | ≤ 0.5 |
| U2G C4U C11G G18C U32C C34U A45U A70U | ≤ 0.5 |
| U3A A15C | 0.659 |
| U2G U54C | 0.962 |
| U2G U54G | ≤ 0.5 |
| U3A A40U | 0.841 |
| U2G | 0.994 |
| U2G A37C G41A C49U C60G | 0.51 |
| U3A A14C A20C U28A C29G U32C G39A A70C | ≤ 0.5 |
| U3A A21G A65C | 0.64 |
| U3A A21G C34G A40G C60G C62G | ≤ 0.5 |
| U2G C46G G52A | ≤ 0.5 |
| U2G U47G | 0.546 |
| U2G A45C C49U C55U | ≤ 0.5 |

| Variant | yeast fitness |
| --- | --- |
| U2G C27U | 0.878 |
| U2G C27G | 0.546 |
| U2G C34G G39C | ≤ 0.5 |
| U3A A14U A20C | ≤ 0.5 |
| U2G C5A | 0.725 |
| U2G C62G C66U | ≤ 0.5 |
| U2C U54A | 0.612 |
| U2G C4U C29G | ≤ 0.5 |
| U2G U28A C29G G51A G56A G67C | ≤ 0.5 |
| U2G C5A U19A A43G | ≤ 0.5 |
| U2G U64A | 0.776 |
| U2G C33G C62U A65U | ≤ 0.5 |
| U3A A36U | 0.681 |
| U2G C33G C61A | ≤ 0.5 |
| U3A A14C A21C G41A G44C U47C C49U G56A | ≤ 0.5 |
| U2G U26C G56A | 0.547 |
| U2G C4U C60G | 0.54 |
| U2G C29G U47C | 0.557 |
| U2G G9C A65C | 0.548 |
| U3A A65G | 0.899 |
| U3A A65U | 0.704 |
| U2G G48A G58C A65U G67C | ≤ 0.5 |
| U3A A15C U16A U35A G52C C55A | ≤ 0.5 |
| U2G U3A | 0.736 |

| Variant | yeast fitness |
| --- | --- |
| U2G A57C G68U | ≤ 0.5 |
| U2G A15U C24G U53A U64A | ≤ 0.5 |
| U2G C34G G39C G41C G67C | ≤ 0.5 |
| U3A A42G G52C A57G | ≤ 0.5 |
| U2G A21G A40G | ≤ 0.5 |
| U2G G52C C61G | ≤ 0.5 |
| U2G G10A A69C | ≤ 0.5 |
| U3A A36U C55A C62U | ≤ 0.5 |
| U2G G68C | 0.705 |
| U2G C29U G44C U54A | 0.554 |
| U2G C11U A45C U53G | 0.583 |
| U2G C5A G10C | ≤ 0.5 |
| U3A A20U A42C C55G | ≤ 0.5 |
| U2C U53A | 0.7 |
| U2G G9C A65C G68A | ≤ 0.5 |
| U2G C24A C31G A45U | ≤ 0.5 |
| U2G A57U | 0.66 |
| U2G A57G | 0.82 |
| U2G C33G A45G A70U | ≤ 0.5 |
| U2G C24G | 0.769 |
| U2G C24A | 0.82 |
| U2G C33U C34G G48C G67C | ≤ 0.5 |
| U3A A37C C60A A70G | ≤ 0.5 |
| U3A A20G C22U | 0.584 |

| Variant | yeast fitness |
| --- | --- |
| U2G G18C G23U C27U U64A | ≤ 0.5 |
| U3A A14U C46G | ≤ 0.5 |
| U3A A20C A21G | 0.679 |
| U2G A20U G25C C49G | ≤ 0.5 |
| U2G G6A C27G U54C C62U | ≤ 0.5 |
| U2G A70G | 1.07 |
| U2G A70U | 0.917 |
| U3A A57G | 0.776 |
| U3A A57U | 0.754 |
| U2G G12A U13A G25C U28A C33A G63C U64C | ≤ 0.5 |
| U2G C30A C46U G52C | ≤ 0.5 |
| U2G C5U A21C G48A G50C | ≤ 0.5 |
| U3A A14G C55U G63C | ≤ 0.5 |
| U2G A20G C46A | 0.618 |
| U3A A42U | 0.846 |
| U2G U8A G23A U26G A43G | 0.576 |
| U3A A21U C60G C66U | ≤ 0.5 |
| U2G C55G | 0.532 |
| U2G U7C C29G C60A | ≤ 0.5 |
| U2G A15U C62A | 0.613 |
| U2G C11U A40U C49A | 0.523 |
| U2G A45U G67C | ≤ 0.5 |
| U3A A40G U53A | ≤ 0.5 |
| U2G G6A G23A C29G C55A | 0.508 |

| Variant | yeast fitness |
| --- | --- |
| U2G A43U G67C | 0.668 |
| U2G U26G G44C G58A A65G | ≤ 0.5 |
| U2G A45U C66U | 0.555 |
| U3A A21C G25U A43C C61G C62U | ≤ 0.5 |
| U2G U13A C22U C61U C66U | ≤ 0.5 |
| U2G G12C C49U | ≤ 0.5 |
| U3A A40C C62U | 0.548 |
| U2G U19G | 1.24 |
| U2G C4U C62U G68U | ≤ 0.5 |
| U2G G18A C29G C31G | ≤ 0.5 |
| U2G G38C | 0.606 |
| U2G C27U C46U G68C | 0.763 |
| U2G C34U | 0.616 |
| U2G C34G | 0.655 |
| U2G G12A U13A G25C U28A C33A G63C U64C C66U | ≤ 0.5 |
| U2G A20C G38A | ≤ 0.5 |
| U2G A14U C22G C30G G58A | ≤ 0.5 |
| U2G U7C C55U C62G C66A | ≤ 0.5 |
| U2G U7C A69U | ≤ 0.5 |
| U2G C11G A20U C24G A42G | ≤ 0.5 |
| U2G C27A C34G A65G | ≤ 0.5 |
| U2G C49U C62U | 0.565 |
| U3A A21G A45U G67C | ≤ 0.5 |
| U2G C46G | 0.864 |

| Variant | yeast fitness |
| --- | --- |
| U2G C46U | 1.01 |
| U2G C24G G52C C66U | 0.807 |
| U3A C4A A21U | ≤ 0.5 |
| U2G U26G C49G | 0.724 |
| U2G C22A G56A U59G | ≤ 0.5 |
| U2G G6A C27U G39C | ≤ 0.5 |
| U2G A15G | 0.812 |
| U2G A15U | 0.75 |
| U2G C4A G38C G50A | 0.713 |
| U2G C11G G12C C49U | ≤ 0.5 |
| U2G U16G C27A A36C A70C | ≤ 0.5 |
| U2G C49U | 0.957 |
| U2G A43C | 1.07 |
| U2G A43U | 0.996 |
| U3A A14C C24G C33G | ≤ 0.5 |
| U2G G9C A20G A42C C46G C49U | 0.602 |
| U2G G9A A36G A57G C60U | 0.672 |
| U2G G6A G25A A37U A40C | ≤ 0.5 |
| U2G A14C C30U U54G C55A | ≤ 0.5 |
| U3A A15G U28C C60A | 0.522 |
| U3A A36G C62U | 0.69 |
| U2G C4A C22U U28G A42U G68U | ≤ 0.5 |
| U2G A40C G63A G68C | ≤ 0.5 |
| U2G U19A A21G C31U A65U G67C | ≤ 0.5 |

| Variant | yeast fitness |
| --- | --- |
| U2G G9C A20G G25A A42C C46G C49U A69C | ≤ 0.5 |
| U2G C22U U32C | ≤ 0.5 |
| U2G C5A A57U | ≤ 0.5 |
| U2G C4A U16C C31U A70U | ≤ 0.5 |
| U2G G9C A15G | ≤ 0.5 |
| U2G C62G | 0.632 |
| U2G U13A C22U | 0.579 |
| U2G G9A A69U | 0.577 |
| U3A A40C C55A C66A | ≤ 0.5 |
| U2G C4U U16A C27G A42U U53C | 0.564 |
| U2G C24G C29G C31G | 0.515 |
| U3A A14U G41C G67C | ≤ 0.5 |
| U3A A21C C24G G56A | ≤ 0.5 |
| U2G G9C A14C C27U G58A | ≤ 0.5 |
| U2G G9C G12A A42C C46A G68C | ≤ 0.5 |
| U2G C4A U16C | ≤ 0.5 |
| U2G G48A G58A | 0.614 |
| U2G A20C C27U C46A | 0.614 |
| U2G C24U C29G C61G | 0.635 |
| U2G A21G A57C G63A | ≤ 0.5 |
| U2G C62G A69C | ≤ 0.5 |
| U2G U35C A42C U47A G63C A69C | ≤ 0.5 |
| U2G G52A G56A | 0.81 |
